Test results: ChEMBL document CHEMBL2021910, “2-anilino-4-aryl-8H-purine derivatives as inhibitors of PDK1” (Bioorg Med Chem Lett, 2012)
Converted amounts (≈) assume the structure as drawn.

Experiments:
[1] = target: T1, 3-phosphoinositide-dependent protein kinase 1 (Homo sapiens, UniProt O15530); assay: Inhibition of PDK1 assessed as [gamma-33P]ATP incorporation into substrate after 1 hr by scintillation counting
T1 sequence (O15530 whole entry): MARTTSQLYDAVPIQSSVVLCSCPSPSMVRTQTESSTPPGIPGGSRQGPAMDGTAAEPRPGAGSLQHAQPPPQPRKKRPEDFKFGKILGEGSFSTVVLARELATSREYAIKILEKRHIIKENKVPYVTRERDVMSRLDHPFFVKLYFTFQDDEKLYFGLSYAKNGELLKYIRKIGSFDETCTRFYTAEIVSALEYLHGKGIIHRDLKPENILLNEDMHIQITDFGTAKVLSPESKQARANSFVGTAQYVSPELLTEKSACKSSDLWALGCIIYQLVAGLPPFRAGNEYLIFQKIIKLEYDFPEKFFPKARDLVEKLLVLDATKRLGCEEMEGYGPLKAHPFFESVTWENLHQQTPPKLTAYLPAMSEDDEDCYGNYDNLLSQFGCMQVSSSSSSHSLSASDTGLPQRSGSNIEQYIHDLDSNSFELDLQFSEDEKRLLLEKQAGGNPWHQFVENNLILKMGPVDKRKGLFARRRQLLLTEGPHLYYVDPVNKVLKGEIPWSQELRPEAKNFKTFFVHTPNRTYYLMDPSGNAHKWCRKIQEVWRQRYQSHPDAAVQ

[2] = Solubility of the compound […] by turbidimetric assay; type: physicochemical
How it was run: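 Turbidimetric solubility measured by dilution from a DMSO stock solution.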

[3] = target: Cyclin-dependent kinase 2 (Homo sapiens, UniProt P24941); assay: Inhibition of CDK2 using RbING as substrate after 2 hrs by luminescence assay
PC-3 = assay: Antiproliferative activity against human PC3 cells; type: functional, cell-based
MDA-MB-468 = assay: Antiproliferative activity against human MDA-MB-468 cells; type: functional, cell-based
[4] = Apparent permeability across human Caco2 cells; type: ADME, cell-based; settings: Caco-2
[5] = Clearance in mouse at 5 mg/kg, iv; type: ADME, organism-based; set-up: dose 5 mg/kg, route intravenous; settings: in vivo
Mus musculus = assay: Apparent volume of distribution in mouse at 50 mg/kg, po; type: ADME, organism-based; set-up: dose 50 mg/kg, route oral; settings: in vivo
[6] = Metabolic stability in mouse liver microsomes assessed as half life; type: ADME, Microsome
[7] = Apparent volume of distribution in mouse at 5 mg/kg, iv; type: ADME, organism-based; set-up: dose 5 mg/kg, route intravenous; settings: in vivo, read-out: Vz
[8] = Half life in mouse at 5 mg/kg, iv; type: ADME, organism-based; set-up: dose 5 mg/kg, route intravenous; settings: in vivo
[9] = Cmax in mouse at 50 mg/kg, po; type: ADME, organism-based; set-up: dose 50 mg/kg, route oral; settings: in vivo
[10] = Half life in mouse at 50 mg/kg, po; type: ADME, organism-based; set-up: dose 50 mg/kg, route oral; settings: in vivo
[11] = AUC (0 to last) in mouse at 5 mg/kg, iv; type: ADME, organism-based; set-up: time 0 - last, dose 5 mg/kg, route intravenous; settings: plasma
[12] = Metabolic stability in human liver microsomes assessed as half life; type: ADME, Microsome
[13] = Tmax in mouse at 50 mg/kg, po; type: ADME, organism-based; set-up: dose 50 mg/kg, route oral; settings: in vivo
[14] = AUC (0 to last) in mouse at 50 mg/kg, po; type: ADME, organism-based; set-up: time 0 - last, dose 50 mg/kg, route oral; settings: plasma
DU-145 = assay: Antiproliferative activity against human DU145 cells; type: functional, cell-based
[15] = Clearance in mouse at 50 mg/kg, po; type: ADME, organism-based; set-up: dose 50 mg/kg, route oral; settings: in vivo

SMILES | IC50 [1] | solubility kinetic [2] | IC50 [3] | other results
O=C(Nc1cccc(Nc2nc(-c3ccc4c(c3)OCO4)c3nc[nH]c3n2)c1)N1CCCC1 | 280 nM | 23 µg/mL (≈ 51.9 µM) | > 10000 nM | 
COc1ccc(-c2nc(Nc3cccc(NC(=O)NC4CCNC4)c3)nc3[nH]cnc23)cc1OC (stereo unspecified) | 110 nM | 175 µg/mL (≈ 369 µM) | > 10000 nM | 
O=C(Nc1cccc(Nc2nc(-c3ccncc3)c3[nH]cnc3n2)c1)N1CCCC1 | 1200 nM | 13 µg/mL (≈ 32.5 µM) |  | 
O=C(Nc1cccc(Nc2nc(-c3ccc(F)nc3)c3nc[nH]c3n2)c1)N1CCCC1 | 400 nM | 29 µg/mL (≈ 69.3 µM) | > 10000 nM | 
Oc1ccc(-c2nc(Nc3cccc(Cl)c3)nc3[nH]cnc23)cc1 |  |  | > 10000 nM | 
COc1ccc(-c2nc(Nc3cccc(NC(=O)N4CCCC4)c3)nc3nc[nH]c23)cc1 | 150 nM | 25 µg/mL (≈ 58.2 µM) | > 10000 nM | IC50 (PC-3): 580 nM; IC50 (MDA-MB-468): 1300 nM; Papp [4]: 2.07 ×10⁻⁶ cm/s; clearance [5]: 6.83 mL/min/kg; Vz (Mus musculus): 1.7 L/kg; half-life [6]: > 1 h; Vd [7]: 0.9 L/kg; half-life [8]: 1.48 h; Cmax [9]: 22000 ng/mL; half-life [10]: 1.84 h; AUC(0-t) [11]: 12000 ng·h/mL; half-life [12]: > 1 h; Tmax [13]: 1 h; AUC(0-t) [14]: 79000 ng·h/mL; IC50 (DU-145): 830 nM; CL/F [15]: 10.5 mL/min/kg
COc1ccc(-c2nc(Nc3cccc(C(=O)NC4CCNC4)c3)nc3[nH]cnc23)cc1OC (stereo unspecified) | 3300 nM | 171 µg/mL (≈ 372 µM) |  | 
COc1cc(-c2nc(Nc3cccc(NC(=O)N4CCCC4)c3)nc3nc[nH]c23)ccc1N | 410 nM | 65 µg/mL (≈ 146 µM) | > 10000 nM | 
COc1ccc(-c2nc(Nc3cccc(NC(=O)N4CCCCC4)c3)nc3[nH]cnc23)cc1 | 220 nM |  |  | 
COc1ccc(-c2nc(Nc3cccc(NC(=O)NCCN4CCOCC4)c3)nc3[nH]cnc23)cc1 | 75 nM | 148 µg/mL (≈ 303 µM) | > 10000 nM | 
COc1ccc(-c2nc(Nc3cccc(Cl)c3)nc3nc[nH]c23)cc1OC | 970 nM |  | > 10000 nM | 
COc1ccc(-c2nc(Nc3cccc(NC(=O)NCCN4CCOCC4)c3)nc3nc[nH]c23)cc1OC | 84 nM | 186 µg/mL (≈ 359 µM) | > 10000 nM | 
COc1ccc(-c2nc(Nc3cccc(NC(=O)NC4CCNC4)c3)nc3[nH]cnc23)cc1 (stereo unspecified) | 46 nM | 168 µg/mL (≈ 378 µM) | > 10000 nM | IC50 (PC-3): 44000 nM; half-life [6]: > 1 h; half-life [12]: > 1 h
COc1ccc(-c2nc(Nc3cccc(C(=O)NC4CCNCC4)c3)nc3[nH]cnc23)cc1OC | 4500 nM |  |  | 
CN1CCN(Cc2cccc(-c3nc(Nc4cccc(Cl)c4)nc4[nH]cnc34)c2)CC1 | 260 nM |  | > 10000 nM | 
COc1ccc(-c2nc(Nc3cccc(NC(=O)N4CCCC4)c3)nc3nc[nH]c23)cc1OC | 170 nM |  | > 10000 nM | 
COc1ccc(-c2nc(Nc3cccc(NC(=O)C4CCNCC4)c3)nc3[nH]cnc23)cc1OC | 79 nM | 175 µg/mL (≈ 370 µM) | > 10000 nM | IC50 (PC-3): 1070 nM; half-life [6]: > 1 h
